Test results as given in ChEMBL document CHEMBL5126614 (ACS Med Chem Lett, 2022).
Active and inactive are the calls of the source. The calls are words filed in the database; no cut-off is given here.

Legend:
[1] = AUC (0 to infinity) in Wistar-Han rat at 0.2 mg/kg, sc by LC-MS analysis; format: ADME, organism-based; design: time infinity, dose 0.2 mg/kg, route sc; conditions: in vivo
Outline: (§1)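 Single IV or SC dose in male Wistar Han naïve rats and in rhesus monkeys, n = 3 animals per group. Peptide formulated in mannitol buffer (5% mannitol, 5 mM sodium phosphate, pH 8). Plasma concentration–time profiles were measured and peptide levels quantified by LCMS assay.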

[2] = Volume of distribution at steady state in rhesus monkey at 0.01 mg/kg, iv by LC-MS analysis; format: ADME, organism-based, Macaca mulatta; conditions: in vivo, read-out: Vdss; outline: as §1
[3] = Agonist activity at rhesus monkey GCGR; design: species or system Macaca mulatta
[4] = Plasma clearance in Wistar-Han rat at 0.1 mg/kg, iv by LC-MS analysis; format: ADME, organism-based; outline: as §1
[5] = Bioavailability in rhesus monkey at 0.05 mg/kg, sc by LC-MS analysis; format: ADME, organism-based, Macaca mulatta; conditions: in vivo; outline: as §1
[6] = test system: Rhesus monkey; test: Antidiabetic activity in type 2 diabetes rhesus monkey model assessed as reduction in fasting glucose level at 3 ug/kg, sc qd for 3 weeks and measured on day 22 by intravenous glucose tolerance test; format: functional, organism-based; conditions: Macaca mulatta, dose 3.0 µg/kg, time 22.0 day
Outline: (§2)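 Type 2 diabetic rhesus monkeys received daily dosing for 3 weeks, alongside vehicle and a liraglutide benchmark at 30 μg/kg. Fasting plasma glucose was compared with baseline or vehicle, and fasting insulin with vehicle.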

[7] = test system: Rhesus monkey; test: Anti-obesity activity in type 2 diabetes rhesus monkey model assessed as increase in free fatty acid level at 3 ug/kg, sc qd for 3 weeks and measured on day 22 relative to control; format: functional, Macaca mulatta; conditions: dose 3 µg/kg, time 22 day
[8] = Elimination half life in Wistar-Han rat at 0.1 mg/kg, iv by LC-MS analysis; format: ADME, organism-based; conditions: in vivo, read-out: beta t1/2 (converted); outline: as §1
[9] = Cmax in rhesus monkey at 0.05 mg/kg, sc by LC-MS analysis; format: ADME, organism-based, Macaca mulatta; design: dose 0.05 mg/kg, route sc; conditions: in vivo; outline: as §1
[10] = Solubility of compound at pH 8; format: physicochemical; conditions: buffer
[11] = test system: Rhesus monkey; test: Anti-obesity activity in type 2 diabetes rhesus monkey model assessed as reduction in cumulative food intake at 3 ug/kg, sc qd for 3 weeks and measured daily for 21 days relative to baseline; format: functional, Macaca mulatta; design: scale not given: the % may be the effect or the level left; conditions: dose 3 µg/kg
[12] = test system: Rhesus monkey; test: Antidiabetic activity in type 2 diabetes rhesus monkey model assessed as increase in total adiponectin level at 3 ug/kg, sc qd for 3 weeks and measured on day 22; conditions: Macaca mulatta, dose 3.0 µg/kg, time 22.0 day
[13] = test system: Rhesus monkey; test: Antidiabetic activity in type 2 diabetes rhesus monkey model assessed as HOMA-IR at 3 ug/kg, sc qd for 3 weeks and measured on day 22 (reference value: 9.6 +/- 1.9); format: functional, Macaca mulatta; conditions: dose 3 µg/kg, time 22 day
[14] = Terminal half life in rhesus monkey at 0.01 mg/kg, iv by LC-MS analysis; format: ADME, organism-based, Macaca mulatta; conditions: in vivo, read-out: beta t1/2 (converted); outline: as §1
[15] = Solubility of compound at pH 3 to 5; format: physicochemical; conditions: buffer
[16] = Cmax in Wistar-Han rat at 0.2 mg/kg, sc by LC-MS analysis; format: ADME, organism-based; design: dose 0.2 mg/kg, route sc; conditions: in vivo; outline: as §1
[17] = test system: Rhesus monkey; test: Anti-obesity activity in type 2 diabetes rhesus monkey model assessed as increase in fasting ketone beta-hydroxybutyrate level at 3 ug/kg, sc qd for 3 weeks and measured on day 22 relative to control; conditions: dose 3 µg/kg, time 22 day
[18] = Volume of distribution at steady state in Wistar-Han rat at 0.1 mg/kg, iv by LC-MS analysis; format: ADME, organism-based; conditions: in vivo, read-out: Vdss; outline: as §1
[19] = Agonist activity at rhesus monkey GLP1R; design: species or system Macaca mulatta
[20] = biological target: Dipeptidyl peptidase 4 (Homo sapiens, UniProt P27487); test: Stability of compound assessed as DPP4 (unknown origin)-mediated hydrolysis; format: ADME
Dipeptidyl peptidase 4, sequence (P27487 whole entry): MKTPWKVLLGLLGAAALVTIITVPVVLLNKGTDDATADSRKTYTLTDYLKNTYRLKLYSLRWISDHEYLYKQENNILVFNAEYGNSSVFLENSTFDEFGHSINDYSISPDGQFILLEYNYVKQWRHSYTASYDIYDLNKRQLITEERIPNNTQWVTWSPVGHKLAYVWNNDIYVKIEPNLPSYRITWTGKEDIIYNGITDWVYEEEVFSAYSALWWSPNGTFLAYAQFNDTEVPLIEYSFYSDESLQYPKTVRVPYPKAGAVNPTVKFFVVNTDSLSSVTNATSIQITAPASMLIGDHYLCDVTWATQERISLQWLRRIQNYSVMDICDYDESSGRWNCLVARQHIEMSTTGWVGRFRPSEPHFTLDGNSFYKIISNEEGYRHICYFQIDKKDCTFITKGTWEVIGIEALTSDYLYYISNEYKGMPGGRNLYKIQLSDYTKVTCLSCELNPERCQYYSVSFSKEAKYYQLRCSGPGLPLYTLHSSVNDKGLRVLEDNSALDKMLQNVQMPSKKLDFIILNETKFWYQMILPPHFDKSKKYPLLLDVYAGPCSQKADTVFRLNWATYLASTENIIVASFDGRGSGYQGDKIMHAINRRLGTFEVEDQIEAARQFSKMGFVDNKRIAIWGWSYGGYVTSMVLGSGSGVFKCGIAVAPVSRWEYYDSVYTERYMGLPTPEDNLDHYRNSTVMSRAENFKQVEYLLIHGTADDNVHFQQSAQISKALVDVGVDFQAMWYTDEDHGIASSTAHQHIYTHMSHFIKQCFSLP
Outline: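 Peptide incubated overnight at 37 °C with DPP-IV enzyme. Stability judged by receptor bioactivity measured after incubation.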

[21] = Bioavailability in Wistar-Han rat at 0.2 mg/kg, sc by LC-MS analysis; format: ADME, organism-based; conditions: in vivo; outline: as §1
[22] = test system: Rhesus monkey; test: Anti-obesity activity in type 2 diabetes rhesus monkey model assessed as weight loss at 3 ug/kg, sc qd for 3 weeks relative to control; format: functional, Macaca mulatta; conditions: dose 3 µg/kg
[23] = test system: Rhesus monkey; test: Potency index, ratio of compound to liraglutide anti-obesity activity in type 2 diabetes rhesus monkey model assessed as reduction in body weight; format: functional, Macaca mulatta
[24] = organism: Macaca mulatta; test: Selectivity ratio of EC50 for rhesus monkey GCGR to EC50 for rhesus monkey GLP1R
[25] = Tmax in rhesus monkey at 0.05 mg/kg, sc by LC-MS analysis; format: ADME, organism-based, Macaca mulatta; conditions: in vivo; outline: as §1
[26] = organism: Homo sapiens; test: Selectivity ratio of EC50 for human GCGR expressed in frozen cells to EC50 for human GLP1R expressed in frozen cells; format: cell-based
[27] = test system: Rhesus monkey; test: Potency index, ratio of compound to liraglutide anti-obesity activity in type 2 diabetes rhesus monkey model assessed as […] in FGF21 expression; format: functional, Macaca mulatta
[28] = test system: Rhesus monkey; test: Anti-obesity activity in type 2 diabetes rhesus monkey model assessed as increase in FGF21 expression at 3 ug/kg, sc qd for 3 weeks and measured on day 22 relative to baseline; format: functional, Macaca mulatta; conditions: dose 3 µg/kg, time 22 day
[29] = AUC (0 to infinity) in rhesus monkey at 0.05 mg/kg, sc by LC-MS analysis; format: ADME, organism-based, Macaca mulatta; design: time infinity, dose 0.05 mg/kg, route sc; conditions: in vivo; outline: as §1
[30] = AUC (0 to infinity) in Wistar-Han rat at 0.1 mg/kg, iv by LC-MS analysis; format: ADME, organism-based; design: time infinity, dose 0.1 mg/kg, route iv; conditions: in vivo; outline: as §1
[31] = Toxicity in rat; conditions: in vivo
[32] = Toxicity in rhesus monkey; design: species or system Macaca mulatta; conditions: in vivo
[33] = Solubility of compound at pH 7; format: physicochemical; conditions: buffer
[34] = Tmax in Wistar-Han rat at 0.2 mg/kg, sc by LC-MS analysis; format: ADME, organism-based; conditions: in vivo; outline: as §1
[35] = Plasma clearance in rhesus monkey at 0.01 mg/kg, iv by LC-MS analysis; format: ADME, organism-based, Macaca mulatta; outline: as §1
[36] = AUC (0 to infinity) in rhesus monkey at 0.01 mg/kg, iv by LC-MS analysis; format: ADME, organism-based, Macaca mulatta; design: time infinity, dose 0.01 mg/kg, route iv; conditions: in vivo; outline: as §1
[37] = test system: Rhesus monkey; test: Antidiabetic activity in type 2 diabetes rhesus monkey model assessed as reduction in fasting insulin level at 3 ug/kg, sc qd for 3 weeks and measured on day 22 relative to control; format: functional, Macaca mulatta; design: scale not given: the % may be the effect or the level left; conditions: dose 3 µg/kg, time 22 day; outline: as §2

## CCCCCCCCCCCCCCCC(=O)N[C@@H](CCC(=O)N[C@@H](CCC(=O)NCCCC[C@H](NC(=O)[C@H](CC(=O)O)NC(=O)[C@H](CO)NC(=O)[C@@H](NC(=O)[C@H](Cc1ccccc1)NC(=O)[C@@H](NC(=O)CNC(=O)[C@H](CCC(N)=O)NC(=O)[C@@H](CO)NC(=O)[C@@H](N)Cc1cnc[nH]1)[C@@H](C)O)[C@@H](C)O)C(=O)N[C@@H](CO)C(=O)N[C@@H](CCCCN)C(=O)N[C@@H](Cc1ccc(O)cc1)C(=O)N[C@@H](CC(C)C)C(=O)N[C@@H](CC(=O)O)C(=O)N[C@@H](C)C(=O)N[C@@H](CCCNC(=N)N)C(=O)N[C@@H](C)C(=O)N[C@@H](C)C(=O)N[C@@H](CCC(N)=O)C(=O)N[C@@H](CC(=O)O)C(=O)N[C@@H](Cc1ccccc1)C(=O)N[C@H](C(=O)N[C@@H](CCC(N)=O)C(=O)N[C@@H](Cc1c[nH]c2ccccc12)C(=O)N[C@@H](CC(C)C)C(=O)N[C@@H](CC(C)C)C(=O)N[C@@H](CC(=O)O)C(=O)N[C@H](C(N)=O)[C@@H](C)O)C(C)C)C(=O)O)C(=O)O
[1]
  AUC(0-inf): 0.37 µM·h
[2]
  Vd: 0.16 L/kg
[3]
  EC50: 7 pM
[4]
  clearance: 0.42 mL/min/kg
[5]
  bioavailability: 63%
[6]
  Activity: Active
[7]
  Activity: 63%
[8]
  half-life: 3 h
[9]
  Cmax: 30 nM
[10]
  solubility: > 80 mg/mL
[11]
  Activity: 30%
[12]
  Activity: Active
[13]
  Activity: 9.6
[14]
  half-life: 16 h
[15]
  solubility: Insoluble
[16]
  Cmax: 25 nM
[17]
  fold change (FC): 4
[18]
  Vd: 0.1 L/kg
[19]
  EC50: 9 pM
[20]
  Stability: Stable
[21]
  bioavailability: 18%
[22]
  Activity: 7.6%
[23]
  fold change (FC): 2
[24]
  Ratio EC50: 0.8
[25]
  Tmax: 18 h
[26]
  Ratio EC50: 0.9
[27]
  fold change (FC): >3
[28]
  fold change (FC): >3
[29]
  AUC(0-inf): 1.25 µM·h
[30]
  AUC(0-inf): 1.05 µM·h
[31]
  Activity: Non-Toxic
[32]
  Activity: Non-Toxic
[33]
  solubility: > 20 mg/mL
[34]
  Tmax: 5.3 h
[35]
  clearance: 0.12 mL/min/kg
[36]
  AUC(0-inf): 0.4 µM·h
[37]
  Activity: 50%
